Laboratory results: ChEMBL document CHEMBL4673252, “Discovery and Early Clinical Development of Isobutyl 1-[8-Methoxy-5-(1-oxo-3H-isobenzofuran-5-yl)-[1,2,4]triazolo[1,5-a]pyridin-2-yl]cyclopropanecarboxylate (LEO 39652), a Novel "Dual-Soft" PDE4 Inhibitor for Topical Treatment of Atopic Dermatitis” (J Med Chem, 2020)

How the values were obtained:
[1] = Half life in human whole blood at 0.1 uM by LC-MS/MS analysis; format: ADME, tissue-based
[2] = Clearance in human liver microsomes at 0.5 uM incubated for 40 mins in presence of NADPH by LC-MS/MS analysis; format: ADME, Microsome; details: read-out: CLH
Procedure, shortened: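 Human liver microsomes (0.5 mg/mL) with 1 mM NADPH and 0.5 μM test compound, incubated for 40 min. Samples were taken before NADPH and at 5, 10, 20, 40 min, quenched with cold acetonitrile containing internal standard, and analysed by LC-MS/MS. Control incubations in buffer and without NADPH. Apparent clearance was calculated from depletion.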

[3] = Half life in human keratinocytes at 1 uM by LC-MS/MS analysis; format: ADME, cell-based, Keratinocyte
Procedure, shortened: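 Plated human epidermal keratinocytes (1 × 10⁴ cells/well) with 1 μM compound in duplicate for up to 24 h; sampled at 0, 1, 2, 4, 24 h, acetonitrile precipitation, LC-MS/MS. Controls in growth medium. Half-life reported.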

[4] = Clearance in mini pig hepatocytes at 10 uM by UPLC/TOF-MS analysis; format: ADME, cell-based, Sus scrofa domesticus, Hepatocyte; details: read-out: CLH
[5] = Clearance in human hepatocytes at 10 uM by UPLC/TOF-MS analysis; format: ADME, cell-based, Hepatocyte
[6] = Drug exposure in human assessed as ratio of drug level to total AUC at 0.25% of Isobutyl 1-[8-Methoxy-5-(1-oxo-3H-isobenzofuran-5-yl)-[1,2,4]-triazolo[1,5-a]pyridin-2-yl]cyclopropanecarboxylate dosed via topical administration in lipid cream; format: ADME, organism-based; details: in vivo, topical_or_ocular
[7] = AUC (0 to 24 hrs) in cynomolgus monkey at 30 mg/kg, sc dosed as single administration; format: ADME, organism-based, Macaca fascicularis; design: time < 24 hr, route subcutaneous, dose 30 mg/kg; details: in vivo
Procedure, shortened: (§1)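 Single subcutaneous dose of 30 mg/kg.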

[8] = Cmax in cynomolgus monkey at 30 mg/kg, sc dosed as single administration; format: ADME, organism-based, Macaca fascicularis; design: route subcutaneous, dose 30 mg/kg; details: in vivo; procedure, shortened: as §1
[9] = Drug exposure in Isobutyl 1-[8-Methoxy-5-(1-oxo-3H-isobenzofuran-5-yl)-[1,2,4]-triazolo[1,5-a]pyridin-2-yl]cyclopropanecarboxylate dosed cynomolgus monkey assessed as ratio of drug level to total AUC; format: ADME, organism-based, Macaca fascicularis; details: in vivo
Procedure, shortened: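 Blood was drawn at 0.25–24 h after infusion start and 6, 12, 24 h after infusion end into EDTA-K3, then plasma stabilized with ascorbic acid. LC-MS/MS quantification of parent and metabolites; noncompartmental PK.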

[10] = Drug exposure in of Isobutyl 1-[8-Methoxy-5-(1-oxo-3H-isobenzofuran-5-yl)-[1,2,4]-triazolo[1,5-a]pyridin-2-yl]cyclopropanecarboxylate dosed Gottingen mini pig assessed as ratio of drug level to total AUC at 0.5 to 2 mg/kg, iv measured up to 24 hrs by LC-MS/MS analysis; format: ADME, organism-based, Sus scrofa domesticus; details: in vivo, BLD = below limit of detection, dose 0.5-2 mg/kg
[11] = Cmax in human patient with atopic dermatitis at 0.25% dosed topically as lipid cream; format: ADME, organism-based; design: dose 0.25 %; details: in vivo, topical or ocular
[12] = AUC (0 to 24 hrs) in human patient with atopic dermatitis at 0.25% dosed topically as lipid cream; format: ADME, organism-based; design: time < 24 hr, dose 0.25 %; details: in vivo, topical or ocular

Compound	half-life at 0.1 µM [1] [h]	CLint scaled at 0.5 µM [2] [mL/min/kg]	half-life at 1 µM [3] [h]	other results
COc1ccc(-c2ccc3c(c2)COC3=O)n2nc(C3(C(=O)OC4CCC4)CC3)nc12	< 0.167	> 200	> 9	
COC(=O)c1cccc(-c2ccc(OC)c3nc(C4(C(=O)NCC(C)C)CC4)nn23)c1	> 1	> 200	> 12	
COc1ccc(-c2ccc3c(c2)COC3=O)n2nc(C3(C(=O)NCC(C)C)CC3)nc12	< 0.167	> 200	10	
COc1ccc(-c2ccc3c(c2)COC3=O)n2nc(C3(C(=O)O[C@@H]4CCOC4)CC3)nc12	< 0.167	101	> 12	
CCCCOC(=O)C1(c2nc3c(OC)ccc(-c4ccc5c(c4)COC5=O)n3n2)CC1	0.333	> 200	10	
CCCOC(=O)C1(c2nc3c(OC)ccc(-c4ccc5c(c4)COC5=O)n3n2)CC1	0.217	139	> 12	
COc1ccc(-c2ccc3c(c2)COC3=O)n2nc(C3(C(=O)OC4COC4)CC3)nc12	< 0.167	97	> 12	
COC(=O)c1ccc(-c2ccc(OC)c3nc(C4CC4)nn23)cc1	> 1	> 200	> 12	
COc1ccc(-c2cccc3c2COC3=O)n2nc(C3(C(=O)NCC(C)C)CC3)nc12	> 1	95	> 12	
COc1ccc(-c2ccc3c(c2)COC3=O)n2nc(C3(C(=O)OC(C)C)CC3)nc12	0.183	97	> 12	
COc1ccc(-c2cccc(C#N)c2)n2nc(C3(CO)CC3)nc12		< 10		
COc1ccc(-c2ccc3c(c2)COC3=O)n2nc(C3(C(=O)OC[C@@H](C)CO)CC3)nc12	< 0.167	64	> 12	
COc1ccc(-c2cccc(C#N)c2)n2nc(C3(C(=O)OCC(C)C)CC3)nc12	> 1	> 200	> 12	
COc1ccc(-c2cccc(C#N)c2)n2nc(C3(CCO)CC3)nc12		16		
COc1ccc(-c2ccc3c(c2)COC3=O)n2nc(C3(C(=O)OC(C)(C)C)CC3)nc12	0.183	> 200	> 12	
COc1ccc(-c2ccc3c(c2)COC3=O)n2nc(C3(C(=O)O[C@H]4CCOC4)CC3)nc12	< 0.167	77	> 12	
COc1ccc(-c2ccc3c(c2)COC3=O)n2nc(C3CC3)nc12	0.2	64	> 12	
COc1ccc(-c2ccc3c(c2)COC3=O)n2nc(C3(C(=O)OCC(C)(C)O)CC3)nc12	0.2	66	> 12	CLint scaled at 10 µM [4]: > 26 mL/min/kg; CLhep predicted at 10 µM [5]: 16 mL/min/kg; Drug uptake ([6]; BLD = below limit of detection): Bld; AUC ([7]; 24 h, BLD = below limit of detection): Bld; Cmax ([8]; BLD = below limit of detection): Bld; Drug uptake [9]: 0.1%; Drug uptake [10]: Bld
CC[C@H](C)OC(=O)C1(c2nc3c(OC)ccc(-c4ccc5c(c4)COC5=O)n3n2)CC1	0.183	> 200	> 12	
CCOC(=O)C1(c2nc3c(OC)ccc(-c4ccc5c(c4)COC5=O)n3n2)CC1	0.183	140	> 12	
COc1ccc(-c2ccc(C(=O)O)c(CO)c2)n2nc(C3(C(=O)OCC(C)(C)O)CC3)nc12				CLint scaled at 10 µM [4]: 13 mL/min/kg; Cmax [11]: 0.029 ng/mL; CLhep predicted at 10 µM [5]: 7.1 mL/min/kg; Drug uptake [6]: 1%; AUC(0-t) at 24 h [7]: 19.4 ng·h/mL; Cmax ([8]; read-out: Cmax): 10.5 ng/mL; Drug uptake [9]: 1%; AUC(0-t) at 24 h [12]: 0.27 ng·h/mL; Drug uptake [10]: Bld
COc1ccc(-c2cccc(C#N)c2)n2nc(C3(C(=O)O)CC3)nc12		< 10		
COC(=O)c1cccc(-c2ccc(OC)c3nc(C4CC4)nn23)c1	> 1	> 200	> 12	
COc1ccc(-c2ccc3c(c2)COC3=O)n2nc(C3(C(=O)OC4CCCCC4)CC3)nc12	0.383	> 200	> 12	

The next lines start with results.

half-life at 0.1 µM [1] [h]	CLint scaled at 0.5 µM [2] [mL/min/kg]	half-life at 1 µM [3] [h]	Compound	other results
0.283	> 200	12	COc1ccc(-c2ccc3c(c2)COC3=O)n2nc(C3(C(=O)OC4CCCC4)CC3)nc12	
	< 10		COc1ccc(-c2cccc(C#N)c2)n2nc(C3(CC(=O)O)CC3)nc12	
0.25	< 10	> 12	COc1ccc(-c2cccc3c2COC3=O)n2nc(C3CC3)nc12	
0.567	> 200	3.7	COc1ccc(-c2ccc3c(c2)COC3=O)n2nc(C3(C(=O)OC4CCCCCC4)CC3)nc12	
	33		COc1ccc(-c2cccc(C#N)c2)n2nc(C3(CCCO)CC3)nc12	
	16		COc1ccc(-c2cccc(C#N)c2)n2nc(C3(CCC(=O)O)CC3)nc12	
< 0.167	193	> 12	COC(=O)C1(c2nc3c(OC)ccc(-c4ccc5c(c4)COC5=O)n3n2)CC1	
0.467	> 200	1.2	COc1ccc(-c2cccc(C#N)c2)n2nc(C3(COC(=O)C(C)C)CC3)nc12	
< 0.167	66	> 12	COc1ccc(-c2ccc3c(c2)COC3=O)n2nc(C3(C(=O)OC[C@H](C)CO)CC3)nc12	
	> 200	9	COC(=O)c1ccc(-c2ccc(OC)c3nc(C4(C(=O)NCC(C)C)CC4)nn23)cc1	
